Data reported in publication PMC3760157 (Bioorganic & medicinal chemistry letters, 2013).
Counter-ions that a name gives are not always drawn.

Assays:
[1] = test system: C. albicans SC5314; assay: In vivo efficacy in mouse model of systemic candidiasis; details: 5 and 25 mg/kg
[2] = In vitro cytotoxicity; assay type: cell-based; details: African green monkey, Vero cells (African green monkey kidney fibroblast)
Summary of the method: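 Vero (African green monkey kidney) cell growth assay. […] Test compounds went up to 25 μg/mL and the doxorubicin control up to 5 μg/mL. Values are means of three independent experiments.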

[3] = test system: C. albicans ATCC 90028; assay: In vitro antifungal testing; assay type: cell-based, Candida albicans; details: from MIC/MFC
[4] = test system: C. albicans, Candida glabrata, Candida krusei, Aspergillus fumigatus, and C. neoformans; assay: In vitro antifungal testing, range over all tested pathogens; assay type: cell-based; details: range over the five fungal pathogens
Summary of the method: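 Broth microdilution. MIC is the lowest concentration with no detectable growth. For MFC, 5 μL from each clear well was moved to agar and incubated at 35°C: 48 h for Candida spp. and A. fumigatus, 72 h for C. neoformans. […] Values are means of three independent experiments (two for one analogue).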

[5] = test system: fungi; details: antifungal activity; cited from earlier work
[6] = patients with leishmania; cited from earlier work

Row | SMILES | IC50 [2] [µg/mL] | also measured
1 | CCCCCCCCCCCCCCCCOP(=O)([O-])OCC[N+](C)(C)Cc1ccccc1 [Compound 3a, N-benzyl-N,N-dimethyl-2-{[(hexadecyloxy)hydroxyphosphinyl]oxy}ethanaminium inner salt] | > 25 | Survival rate of mice vs PBS control, oral administration [1]: did not enhance the survival rate; fold less potent than amphotericin B [3]: 2- to 3 fold; MFCs, range against all tested pathogens [4]: 2.5 to 15.0 µg/mL; MICs, range against all tested pathogens [4]: 2.5 to 5.0 µg/mL
2 | CCCCCCCC/C=C\CCCCCCCCCCCCOP(=O)([O-])OCC[N+](C)(C)C [erucylphosphocholine] | – | fold less potent than miltefosine [5]: 8 fold
3 | CCCCCCCCCCCCCCCCOP(=O)([O-])OCC[N+](C)(C)Cc1ccc([N+](=O)[O-])cc1 [Compound 3d, N,N-dimethyl-N-(4-nitrobenzyl)-2-{[(hexadecyloxy)hydroxyphosphinyl]oxy}ethanaminium inner salt] | > 25 | fold less potent than amphotericin B [3]: 2- to 3 fold; MICs, range against all tested pathogens [4]: 2.5 to 5.0 µg/mL
4 | CCCCCCCCCCCCCCCCOP(=O)([O-])OCC[N+](C)(C)Cc1ccc(Cl)cc1 [Compound 3f] | > 25 | –
5 | CCCCCCCCCCCCCCCCOP(=O)([O-])OCC[N+](C)(C)C [Miltefosine, hexadecylphosphocholine] | > 25 | half-life, first elimination [6]: 7 days; half-life, terminal elimination [6]: 31 days
6 | CCCCCCCCCCCCCCCCOP(=O)([O-])OCC[N+](C)(C)C/C=C/c1ccccc1 [Compound 3h] | > 25 | –
7 | CCCCCCCCCCCCCCOP(=O)([O-])OCC[N+](C)(C)Cc1ccccc1 [Compound 3b] | > 25 | –
8 | C=CC[N+](C)(C)CCOP(=O)([O-])OCCCCCCCCCCCCCCCC [Compound 3i] | > 25 | –
9 | COc1cccc2c1C(=O)c1c(O)c3c(c(O)c1C2=O)C[C@@](O)(C(=O)CO)C[C@@H]3O[C@H]1C[C@H](N)[C@H](O)[C@H](C)O1 [Doxorubicin, reference compound] | > 5 | –
10 | CCCCCCCCCCCCCCCCOP(=O)([O-])OCC[N+](C)(C)Cc1ccc(Br)cc1 [Compound 3g] | > 25 | –
11 | CCCCCCCCCCCCCCCCOP(=O)([O-])OCC[N+](C)(C)Cc1ccc(OC)cc1 [Compound 3e, N-(4-methoxybenzyl)-N,N-dimethyl-2-{[(hexadecyloxy)hydroxyphosphinyl]oxy}ethanaminium inner salt] | > 25 | MICs, range against all tested pathogens [4]: 2.5 to 5.0 µg/mL
12 | CCCCCCCCCCCCCCCCCCOP(=O)([O-])OCC[N+](C)(C)Cc1ccccc1 [Compound 3c] | > 25 | –
